# Hits are enriched below; roughly 1.7% of the tested compounds scored in any of these assays.
# PGE2 EP2 inh – EP2 receptor (human) inhibition; inhibition, % at 25 µM; C6 glioma cells expressing human EP2, cAMP TR-FRET; cells stimulated with saturating PGE2; P43116; 260,000 compounds, 0.52% hits;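 active means percent inhibition above 40 after rounding to a whole number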;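 further: rat C6 glioma host cells with rolipram phosphodiesterase inhibitor present; the protocol text gives 20 µM as final concentration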
# Target sequence (P43116 whole entry, looked up): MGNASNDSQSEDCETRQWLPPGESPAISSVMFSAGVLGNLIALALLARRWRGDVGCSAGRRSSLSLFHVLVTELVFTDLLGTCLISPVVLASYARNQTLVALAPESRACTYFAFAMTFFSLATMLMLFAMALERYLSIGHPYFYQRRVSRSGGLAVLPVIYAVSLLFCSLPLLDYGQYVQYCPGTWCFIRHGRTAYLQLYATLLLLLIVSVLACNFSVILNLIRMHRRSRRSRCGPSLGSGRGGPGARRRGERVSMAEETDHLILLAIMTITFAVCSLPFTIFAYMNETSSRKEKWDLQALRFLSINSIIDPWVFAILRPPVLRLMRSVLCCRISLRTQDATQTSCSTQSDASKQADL
# EP2 modulator – modulators of human EP2 prostaglandin E2 receptor; induction, % at 25 µM; 260,000 compounds, 0.83% hits; EP2-expressing cells, cAMP HTRF FRET, PGE2 co-stimulation; AID 940;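 active means compounds whose cAMP rise, as percent of the full-agonist control response, exceeds 60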;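 further: rat C6 glioma line stably carrying human EP2 under a CMV promoter; the protocol text gives 20 µM as final concentration; 100% = response of wells given 1 µM PGE2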
# Dynein transport – blocks dynein driven cargo transport along microtubules. 3617.4 mouse cells, GR-EGFP nuclear translocation imaging; test concentration mostly 20 µM; stimulated with dexamethasone, 1 µM; active compounds read low. AID 1381. z-score, hits read low. 220,000 compounds, 0.47% hits;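 active means plate z-score of nuclear minus cytoplasmic receptor signal below a set negative limit, without overly bright fluorescence or cell loss, cut at about -3.5 in these data, passing the limit was not always enough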;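 further: z-score of nuclear minus cytoplasmic ring GR-EGFP intensity difference per well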
#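 Medium: Induction medium lacking tetracycline, stripped serum | Probe or stimulus: 1.0 µM final dexamethasone stimulus | Schedule: 48 h induction, then 1 h compound, then 30 min agonist, 37 °C | Signal: Automated 10x imaging of fixed Hoechst-stained cells | Evaluation: Per-cell GR-EGFP intensity, nucleus versus surrounding cytoplasmic ring, well-averaged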
# Hsp70 activator – Hsp70 transcriptional activation, primary screen. 200,000 compounds, 0.04% hits. activation, % at 10 µM. AID 1203. HeLa Hsp70 promoter luciferase reporter, luminescence; scaled: vehicle 0, proteasome-inhibitor control 100%;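 active means activation above the mean across all tested compounds plus 3 SD, cutoff set per campaign, cut at about 5.5% in these data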;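 further: 100% = MG132 at 30 µM as the positive control and 0% = DMSO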
# EP2 confirm – human EP2 receptor cAMP induction, negative in counter-screens; shares compounds with EP2 modulator; C6 glioma EP2 cells, cAMP HTRF induction; plus low (about EC15) PGE2 agonist; calls only at 20 µM (by protocol); 1,300 compounds, 47% hits; AID 1080;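 active means cAMP induction above 50% in the main assay while under 30% in all four parallel counter assays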;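 further: rat C6 glioma cells stably expressing human EP2 receptor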
# * = called active by the depositor; i = inactive; . = no result shown; + = active, no number; ! = not confirmed by another sample.
SMILES,PGE2 EP2 inh,EP2 modulator,Dynein transport,Hsp70 activator,EP2 confirm
O=C(Nc1cccc(Cl)c1)N(Cc1cc2cc3c(cc2[nH]c1=O)OCCO3)C1CCCC1,3.8,21.7,.,.,.
COc1ccc(NC(=O)Cn2nc(-c3ccco3)cc(N)c2=O)cc1,10.3,-13.3,.,.,.
CC(Cc1ccccc1)NC(=O)C1(c2ccccc2)CCOCC1 (configuration not stated),11.0,69.2*,0.897,0.0,i
CC(CC(=O)O)(CC(=O)O)C(=O)O,7.0,51.0,.,.,i
CC(C)OC(=O)CSc1nnc(-c2cccnc2)n1Cc1ccco1,8.3,-21.1,.,.,.
COCCCN1C(=O)C(O)=C(C(=O)c2ccc(C)o2)C1c1cccc(Cl)c1 (configuration not stated),17.5,24.6,.,.,.
Cc1ccc(C(C)C)c(OCCn2c(=O)oc3ccccc32)c1,12.1,61.0*,0.983,-0.2,i
COC(=O)N/N=C/c1ccc(-c2ccc(Cl)cc2Cl)o1,7.8,-7.5,-0.238,.,.
COc1cccc(/C=C2\SC(=S)N(CCC(=O)Nc3ccccc3Br)C2=O)c1,6.6,-13.7,.,.,.
COc1ccc(CC(=O)N2CCC(c3ccc4c(c3)OCO4)CC2)cc1,.,-18.5,.,.,.
O=C(CSc1nnnn1-c1ccc2c(c1)OCO2)N1CCc2ccccc21,10.4,-91.8,.,.,.
O=C(CN1C(=O)[C@@H]2CCCN2C(=O)c2ccccc21)NCc1ccc(Cl)cc1,8.7,-32.9,.,.,.
CC(C)C(=O)c1cc2c(cc1NC(=O)c1ccccc1)OCCO2,2.8,70.6*,1.46,-0.3,+
CCCc1nnc(NC(=O)CCCOc2ccccc2C)s1,14.9,39.5,.,.,.
Cc1ccc2[nH]c(=O)c(CN(CC3CCCO3)C(c3nnnn3Cc3ccco3)C(C)C)cc2c1 (configuration not stated),9.0,53.8,.,.,.
CNC(=O)c1cc2c(=O)n3cc(C)ccc3nc2n(C(C)C)c1=N,14.0,72.9*!,-0.69,-0.4,i
Cc1ccc(-c2csc(N(CC3CCCO3)C(=O)c3ccco3)n2)cc1 (configuration not stated),13.8,72.3*,-0.487,-0.3,+
COc1ccc(OC)c(/C=C/C(=O)N2CCCc3ccccc32)c1,5.1,78.6*,1.69,-0.2,+
CCOC(=O)n1c(=O)n(Cc2ccc(Cl)c(Cl)c2)c2ccccc21,9.2,77.0*,0.113,0.0,+
C[C@H](NCCN(C)C)[C@@H]1CC[C@@H]2[C@H]3CCc4cc(O)ccc4[C@@H]3CC[C@]21C,53.0*,-32.9,.,.,.
COc1ncc(CN(CCCN(C)C)Cc2ccco2)cn1,8.9,-0.4,.,.,.
O=C(c1ccco1)N(CCC(c1ccccc1)c1ccco1)Cc1ccc(F)cc1 (configuration not stated),3.9,69.7*,0.442,-0.1,+
CCOC(=O)c1sc(NC(=O)CCN2CC(C)OC(C)C2)c(C(=O)OCC)c1C (configuration not stated),.,50.3,-0.48,-0.1,i
O=C(c1cccs1)N1N=C(c2ccccc2)CC1c1ccc(O)cc1 (configuration not stated),14.1,73.5*,-0.454,-0.3,i
CCCCC(=O)C1CCN(Cc2ccccc2)CC1,8.5,105.9*,-1.41,-0.2,i
SMILES,PGE2 EP2 inh,EP2 modulator,Dynein transport,Hsp70 activator,EP2 confirm
CCOc1nc(-c2ccccc2O)nc2ccccc12,6.0,81.4*,-1.07,0.5,+
Cc1ccc(-c2cc3ccccc3nc2N2CCOCC2)cc1,6.0,73.3*,0.715,-0.2,i
COc1ccccc1CC(=O)N1CCCC(c2c(S(C)(=O)=O)cnc3ncnn23)C1 (configuration not stated),.,13.8,.,.,.
O=C1/C(=C/c2ccccn2)COc2ccccc21,12.7,-95.2,-1.39,0.1,.
CN(C)c1nc(-c2ccccc2)c2cnn(Cc3ccccc3)c2n1,13.1,73.3*,0.497,-0.3,+
CCOC(=O)c1sc2nc(C)nc(N3CCN(c4ncccn4)CC3)c2c1C,9.2,67.2*,0.695,0.4,i
Cc1ccc(N=C(N)N=C(N)N)cc1,6.6,1.0,2.51,.,.
Nn1cnc2c(c1=O)C1(CCCCC1)Cc1ccccc1-2,2.1,73.2*,0.0639,-0.1,i
CCc1nc2sc3c(c2c2nnc(SCC(N)=O)n12)CCCC3,9.0,-4.4,.,.,.
COc1cc(-c2nc(-c3cccc(C(F)(F)F)c3)no2)cc(OC)c1OC,7.1,72.3*,-0.169,-0.3,+
CCn1c(N2CCC(C(=O)NC(C)C)CC2)nc2ccccc21,.,-82.5,.,.,.
Oc1ccccc1-c1nc2cnccn2c1NCc1ccc(F)cc1,16.4,-79.7,.,.,.
O=C(Nc1ncc(Cc2cccc3ccccc23)s1)c1ccco1,5.7,-31.0,.,.,.
CCOc1ccc(C(=O)N2CCCC(c3ncncc3-c3cc(C)no3)C2)o1 (configuration not stated),.,-11.2,.,.,.
CC(=O)O[C@H]1CC[C@@]2(C)[C@@H](CC[C@H]3[C@H]2CC(=O)[C@]2(C)[C@@H]3C[C@H]3CC(C)=CC(=O)[C@@H]32)C1,44.9*,63.8*,.,.,i
N/C(CSc1nc(-c2ccccc2)c(-c2ccccc2)o1)=N\O,7.2,66.8*,0.0456,0.1,+
O=C(NC1CCCC1)C(c1cccs1)N(C(=O)Cc1cccs1)c1ccc(F)cc1 (configuration not stated),12.3,20.1,.,.,.
Cn1c(SCC#N)nnc1-c1ccc(Br)cc1,1.2,-13.1,.,.,.
O=C(Nc1ccccc1-c1nc2ccccc2s1)C1=COCCO1,4.9,73.8*,-0.0848,-0.2,i
COc1cccc(C(=O)N2N=C(c3ccccc3)CC2(O)C(F)(F)F)c1 (configuration not stated),7.8,47.6,-0.568,-0.3,.
O=C(CNC(=O)c1cccs1)OCc1ccc(Cl)cc1Cl,5.5,-44.1,.,.,.
Cc1ccc2cc(CN(Cc3cccnc3)S(=O)(=O)c3ccc(C)c(Cl)c3)c(=O)[nH]c2c1,7.4,-19.6,.,.,.
Cc1ccc(-c2cc(C(F)F)n3ncc(C(=O)N(C)Cc4cn(C)nc4C)c3n2)cc1,8.0,9.0,.,.,.
CC1=NOC(=O)/C1=C\c1ccc(-c2ccc(Br)cc2C(=O)O)o1,5.6,7.1,0.263,-0.1,.
O=C(c1ccccc1O)N1N=C(c2ccccc2)CC1(O)C(F)(F)F (configuration not stated),1.7,77.7*,2.59,0.0,i
CC(=O)O[C@@H]1c2c(ccc3ccc(=O)oc23)OC(C)(C)[C@@H]1OC(=O)CC(C)C,9.5,63.6*,.,.,+
O=C1CC(Sc2ncccn2)C(=O)N1c1ccccc1 (configuration not stated),11.2,11.2,-1.12,-0.4,.
O=C(Cn1nc(C(F)(F)F)c2c1CCC2)Nc1ccc(F)c(Cl)c1,14.5,-37.7,.,.,.

# Screens from PubChem.
